{
  "source": "ChEMBL document CHEMBL1151692",
  "about": "“Substituted hippurates and hippurate analogs as substrates and inhibitors of peptidylglycine alpha-hydroxylating monooxygenase (PHM)” (Bioorg Med Chem, 2008)",
  "molecules": {"B1": {"name": "Peptidylglycine alpha-amidating monooxygenase (Rattus norvegicus), P14925 (protein)", "chain": "MAGRARSGLLLLLLGLLALQSSCLAFRSPLSVFKRFKETTRSFSNECLGTIGPVTPLDASDFALDIRMPGVTPKESDTYFCMSMRLPVDEEAFVIDFKPRASMDTVHHMLLFGCNMPSSTGSYWFCDEGTCTDKANILYAWARNAPPTRLPKGVGFRVGGETGSKYFVLQVHYGDISAFRDNHKDCSGVSVHLTRVPQPLIAGMYLMMSVDTVIPPGEKVVNADISCQYKMYPMHVFAYRVHTHHLGKVVSGYRVRNGQWTLIGRQNPQLPQAFYPVEHPVDVTFGDILAARCVFTGEGRTEATHIGGTSSDEMCNLYIMYYMEAKYALSFMTCTKNVAPDMFRTIPAEANIPIPVKPDMVMMHGHHKEAENKEKSALMQQPKQGEEEVLEQGDFYSLLSKLLGEREDVHVHKYNPTEKTESGSDLVAEIANVVQKKDLGRSDAREGAEHEEWGNAILVRDRIHRFHQLESTLRPAESRAFSFQQPGEGPWEPEPSGDFHVEEELDWPGVYLLPGQVSGVALDSKNNLVIFHRGDHVWDGNSFDSKFVYQQRGLGPIEEDTILVIDPNNAEILQSSGKNLFYLPHGLSIDTDGNYWVTDVALHQVFKLDPHSKEGPLLILGRSMQPGSDQNHFCQPTDVAVEPSTGAVFVSDGYCNSRIVQFSPSGKFVTQWGEESSGSSPRPGQFSVPHSLALVPHLDQLCVADRENGRIQCFKTDTKEFVREIKHASFGRNVFAISYIPGFLFAVNGKPYFGDQEPVQGFVMNFSSGEIIDVFKPVRKHFDMPHDIVASEDGTVYIGDAHTNTVWKFTLTEKMEHRSVKKAGIEVQEIKEAEAVVEPKVENKPTSSELQKMQEKQKLSTEPGSGVSVVLITTLLVIPVLVLLAIVMFIRWKKSRAFGDHDRKLESSSGRVLGRFRGKGSGGLNLGNFFASRKGYSRKGFDRVSTEGSDQEKDEDDGTESEEEYSAPLPKPAPSS"}},
  "key": {"[1]": {"system": "DU-145", "test": "Antiproliferative activity against human DU145 cells at 10 uM after 48 hrs by trypan blue assay", "type": "functional, cell-based", "procedure,_shortened": "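DU 145 cells plated at 50,000 per well, allowed 24 h to adhere, then given medium containing 10 μM 4-HPR as positive control. Viable cells counted by trypan blue exclusion on a hemacytometer, with growth read at 48 h.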"}, "[2]": {"target": "T1, Peptidylglycine alpha-amidating monooxygenase (Rattus norvegicus) (UniProt P14925)", "T1 sequence (whole entry)": "B1 chain", "test": "Inhibition of recombinant rat peptidylglycine alpha-amidating monooxygenase assessed as inhibition of oxygen consumption of N-octanoylglycine at 28 mM", "procedure,_shortened": "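Recombinant type A rat medullary thyroid carcinoma bifunctional PAM (15–50 μg) added to 100 mM MES/NaOH pH 6.0, 30 mM NaCl, 1% ethanol, 0.001% Triton X-100, 10 μg/mL catalase, 1.0 μM Cu(NO3)2, ascorbate, 200 μM N-octanoylglycine as substrate, and 28 mM test compound. The read-out is the initial rate of O2 consumption on an oxygen monitor at 37 °C.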"}, "[3]": {"target": "T1, Peptidylglycine alpha-amidating monooxygenase (Rattus norvegicus)", "test": "Inhibition of rat recombinant peptidylglycine alpha-amidating monooxygenase assessed as inhibition of oxygen consumption at 0.9 mM"}, "[4]": {"target": "T1, Peptidylglycine alpha-amidating monooxygenase (Rattus norvegicus)", "test": "Inhibition of recombinant rat peptidylglycine alpha-amidating monooxygenase assessed as inhibition of oxygen consumption at 28 mM"}, "[5]": {"target": "peptidylglycine alpha-amidating monooxygenase (Rattus norvegicus) (UniProt P14925)", "test": "Inhibition of rat peptidylamidoglycolate lyase assessed as ascorbate-independent dealkylation of alpha-hydroxy-hipurate", "parameters": "concentration or dose not given beside the values", "conditions": "concentration not given here"}, "[6]": {"system": "DU-145", "test": "Antiproliferative activity against human DU145 cells at 100 uM by trypan blue assay", "type": "functional"}, "[7]": {"system": "DU-145", "test": "Antiproliferative activity against human DU145 cells at greater than 500 uM by trypan blue assay", "type": "functional, cell-based"}, "[8]": {"target": "T1, Peptidylglycine alpha-amidating monooxygenase (Rattus norvegicus)", "test": "Inhibition of rat recombinant peptidylglycine alpha-amidating monooxygenase in presence of DMSO"}, "[9]": {"target": "T1, Peptidylglycine alpha-amidating monooxygenase (Rattus norvegicus)", "test": "Inhibition of rat recombinant peptidylglycine alpha-amidating monooxygenase assessed as inhibition of N-dansyl-Tyr-Val-Gly amidation"}, "[10]": {"substrate": "O=C(O)CNC(=O)c1ccc([N+](=O)[O-])cc1", "test": "(§1) Activity of rat recombinant peptidylglycine alpha-amidating monooxygenase assessed as stimulation of oxygen consumption"}, "[11]": {"substrate": "O=C(O)CNC(=O)CCCCCCCc1ccccc1", "test": "as §1"}, "[12]": {"substrate": "Nc1ccc(C(=O)NCC(=O)O)cc1", "test": "as §1"}, "[13]": {"substrate": "O=C(O)CNC(=S)CCc1ccccc1", "test": "as §1"}, "[14]": {"substrate": "O=C(O)CNC(=O)CCCCCc1ccccc1", "test": "as §1"}, "[15]": {"substrate": "O=C(O)CNC(=O)/C=C/c1ccco1", "test": "as §1"}, "[16]": {"substrate": "O=C(O)CNC(=O)c1ccco1", "test": "as §1"}, "[17]": {"substrate": "O=C(O)CNC(=O)CNC(=O)CNC(=O)c1ccccc1", "test": "as §1"}, "[18]": {"substrate": "O=C(O)CNC(=O)CNC(=O)CCl", "test": "as §1"}, "[19]": {"substrate": "O=C(O)CNC(=O)C1CC1c1ccccc1", "test": "as §1"}, "[20]": {"substrate": "O=C(O)CNC(=O)c1ccccc1O", "test": "as §1"}, "[21]": {"substrate": "CCc1ccc(C(=O)NCC(=O)O)cc1", "test": "as §1"}, "[22]": {"substrate": "O=C(O)CNC(=O)c1ccc(Cl)cc1", "test": "as §1"}, "[23]": {"substrate": "O=C(O)CNC(=O)c1ccc(Br)cc1", "test": "as §1"}, "[24]": {"substrate": "COc1ccc(C(=O)NCC(=O)O)cc1", "test": "as §1"}, "[25]": {"substrate": "O=C(O)CNC(=O)c1ccc(C(F)(F)F)cc1", "test": "as §1"}, "[26]": {"substrate": "O=C(O)CNC(=O)Nc1ccccc1", "test": "as §1"}, "[27]": {"substrate": "Cc1ccccc1C(=O)NCC(=O)O", "test": "as §1"}, "[28]": {"substrate": "O=C(O)CNC(=O)/C=C/c1ccccc1", "test": "as §1"}, "[29]": {"substrate": "O=C(O)CNC(=O)c1ccccc1I", "test": "as §1"}, "[30]": {"substrate": "Cc1ccc(C(=O)NCC(=O)O)cc1", "test": "as §1"}, "[31]": {"substrate": "O=C(O)CNC(=O)CNC(=O)c1ccc([N+](=O)[O-])cc1", "test": "as §1"}, "[32]": {"substrate": "O=C(O)CNC(=O)CNC(=O)c1ccccc1", "test": "as §1"}, "[33]": {"substrate": "O=C(O)CNC(=O)c1cccc(Cl)c1", "test": "as §1"}, "[34]": {"substrate": "O=C(O)CNC(=O)CCCCc1ccccc1", "test": "as §1"}, "[35]": {"substrate": "O=C(O)CNC(=O)OCc1ccccc1", "test": "as §1"}, "[36]": {"substrate": "C[C@@H](NC(=O)c1ccccc1)C(=O)O", "test": "as §1"}, "[37]": {"substrate": "Nc1ccccc1C(=O)NCC(=O)O", "test": "as §1"}, "[38]": {"substrate": "O=C(O)CNC(=O)SCc1ccccc1", "test": "as §1"}, "[39]": {"substrate": "O=C(O)CNC(=O)CCc1ccccc1", "test": "as §1"}, "[40]": {"substrate": "CCCc1ccc(C(=O)NCC(=O)O)cc1", "test": "as §1"}, "[41]": {"substrate": "O=C(O)CNC(=O)[C@@H]1CCC(=O)N1", "test": "as §1"}, "[42]": {"substrate": "O=C(O)CNC(=S)Cc1ccccc1", "test": "as §1"}, "[43]": {"substrate": "Cc1cccc(C(=O)NCC(=O)O)c1", "test": "as §1"}, "[44]": {"substrate": "O=C(O)CNC(=O)c1ccc(O)cc1", "test": "as §1"}},
  "note": "The source made the active and inactive calls. No cut-off for these calls is given here.",
  "data": [
    {"molecule": "CC1=C(/C=C/C(C)=C/C=C/C(C)=C/C(=O)Nc2ccc(O)cc2)C(C)(C)CCC1", "values": [
      {"measurement": "Activity", "setting": "[1]", "value": "Active"}
    ]},
    {"molecule": "O=C(NCP(=O)(O)O)c1cccnc1", "values": [
      {"measurement": "Activity", "setting": "[2]", "value": "inactive"},
      {"measurement": "Activity", "setting": "[3]", "value": "Active"},
      {"measurement": "Activity", "setting": "[4]", "value": "Active"},
      {"measurement": "inhibition", "setting": "[5]", "value": "< 5", "unit": "%"}
    ]},
    {"molecule": "CCOC(=O)CSC(=S)c1ccc(C)cc1", "values": [
      {"measurement": "inhibition at 100 µM", "setting": "[6]", "value": "≤ 10", "unit": "%"},
      {"measurement": "inhibition", "setting": "[5]", "value": "< 5", "unit": "%"}
    ]},
    {"molecule": "O=C(O)CSC(=S)Cc1ccccc1", "values": [
      {"measurement": "Activity", "setting": "[7]", "value": "Active"},
      {"measurement": "Kis", "setting": "[8]", "value": 13, "unit": "µM"},
      {"measurement": "Kis", "setting": "[9]", "value": 7.9, "unit": "µM"},
      {"measurement": "inhibition", "setting": "[5]", "value": "< 5", "unit": "%"}
    ]},
    {"molecule": "B1", "values": [
      {"measurement": "Km", "setting": "[10]", "value": 470, "unit": "µM"},
      {"measurement": "Km", "setting": "[11]", "value": 100, "unit": "µM"},
      {"measurement": "Km", "setting": "[12]", "value": 2600, "unit": "µM"},
      {"measurement": "Km", "setting": "[13]", "value": 38, "unit": "µM"},
      {"measurement": "Km", "setting": "[14]", "value": 51, "unit": "µM"},
      {"measurement": "Km", "setting": "[15]", "value": 1200, "unit": "µM"},
      {"measurement": "Km", "setting": "[16]", "value": 2700, "unit": "µM"},
      {"measurement": "Km", "setting": "[17]", "value": 310, "unit": "µM"},
      {"measurement": "Km", "setting": "[18]", "value": 420, "unit": "µM"},
      {"measurement": "Km", "setting": "[19]", "value": 900, "unit": "µM"},
      {"measurement": "Km", "setting": "[20]", "value": 860, "unit": "µM"},
      {"measurement": "Km", "setting": "[21]", "value": 1200, "unit": "µM"},
      {"measurement": "Km", "setting": "[22]", "value": 620, "unit": "µM"},
      {"measurement": "Km", "setting": "[23]", "value": 520, "unit": "µM"},
      {"measurement": "Km", "setting": "[24]", "value": 820, "unit": "µM"},
      {"measurement": "Km", "setting": "[25]", "value": 770, "unit": "µM"},
      {"measurement": "Km", "setting": "[26]", "value": 360, "unit": "µM"},
      {"measurement": "Km", "setting": "[27]", "value": 4300, "unit": "µM"},
      {"measurement": "Km", "setting": "[28]", "value": 230, "unit": "µM"},
      {"measurement": "Km", "setting": "[29]", "value": 3400, "unit": "µM"},
      {"measurement": "Km", "setting": "[30]", "value": 1800, "unit": "µM"},
      {"measurement": "Km", "setting": "[31]", "value": 110, "unit": "µM"},
      {"measurement": "Km", "setting": "[32]", "value": 78, "unit": "µM"},
      {"measurement": "Km", "setting": "[33]", "value": 2200, "unit": "µM"},
      {"measurement": "Km", "setting": "[34]", "value": 150, "unit": "µM"},
      {"measurement": "Km", "setting": "[35]", "value": 590, "unit": "µM"},
      {"measurement": "Km", "setting": "[36]", "value": 84000, "unit": "µM"},
      {"measurement": "Km", "setting": "[37]", "value": 1400, "unit": "µM"},
      {"measurement": "Km", "setting": "[38]", "value": 59, "unit": "µM"},
      {"measurement": "Km", "setting": "[39]", "value": 940, "unit": "µM"},
      {"measurement": "Km", "setting": "[40]", "value": 1200, "unit": "µM"},
      {"measurement": "Km", "setting": "[41]", "value": 310, "unit": "µM"},
      {"measurement": "Km", "setting": "[42]", "value": 24, "unit": "µM"},
      {"measurement": "Km", "setting": "[43]", "value": 1400, "unit": "µM"},
      {"measurement": "Km", "setting": "[44]", "value": 1700, "unit": "µM"}
    ]}
  ]
}
